In ChEMBL document CHEMBL4311965, “Antimicrobial activity of amphipathic α,α-disubstituted β-amino amide derivatives against ESBL - CARBA producing multi-resistant bacteria; effect of halogenation, lipophilicity and cationic character” (Eur J Med Chem, 2019):

Assays:
Type in all cases: ADME
[1] = Drug metabolism in Sprague-Dawley rat liver microsomes assessed as CYP450-mediated N-(2-aminoethyl)-2-(aminomethyl)-2-[(3,5-bis(trifluoromethyl)phenyl)methyl]-3-(4-hydroxy-3,5-bis(trifluoromethyl)phenyl)propanamide formation incubated up to 3 hrs in presence of NADPH regenerating system by RP-HPLC-MS analysis
Summary of the method: (§1)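 Substrate at 1 µL of 100 µM aqueous stock in 100 mM potassium phosphate, pH 7.4, with NADPH regenerating system. Pooled male Sprague–Dawley rat liver microsomes (20 mg/mL stock) added, then incubated at 37 °C. Sampled at 0–180 min and quenched with cold methanol containing propranolol internal standard. Analysed by RP-HPLC–HRMS in positive ESI mode. Metabolites confirmed by HCD MS2. Triplicate incubations.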

[2] = Drug metabolism in Sprague-Dawley rat liver microsomes assessed as CYP450-mediated N-(2-aminoethyl)-2-(aminomethyl)-2-[(3,5-dibromo-4-hydroxy-phenyl)methyl]-3-(3,5-dibromophenyl)propanamide formation incubated up to 3 hrs in presence of NADPH regenerating system by RP-HPLC-MS analysis; summary of the method: as §1
[3] = Drug metabolism in Sprague-Dawley rat liver microsomes assessed as CYP450-mediated 4-[2-(aminomethyl)-3-(3,5-dibromophenyl)-2-(4,5-dihydrooxazol-3-ium-2-yl)propyl]-2,6-dibromo-phenol formation incubated up to 3 hrs in presence of NADPH regenerating system by RP-HPLC-MS analysis; summary of the method: as §1

| Structure (SMILES) | Drug metabolism [1] | Drug metabolism [2] | Drug metabolism [3] |
| --- | --- | --- | --- |
| NCCNC(=O)C(CN)(Cc1cc(C(F)(F)F)cc(C(F)(F)F)c1)Cc1cc(C(F)(F)F)cc(C(F)(F)F)c1 | Metabolite_Notdetected |  |  |
| NCCNC(=O)C(CN)(Cc1cc(Br)cc(Br)c1)Cc1cc(Br)cc(Br)c1 |  | Metabolite_Notdetected | Metabolite_Notdetected |
